One assay deals with DU-145. Put plainly: Cytotoxicity against human DU145 cells after 96 hrs by Cell-Titer Blue assay. The assay is classed as functional, cell-based. The note with it: DU-145, 96 h.
For a further assay, the system named is K562. The assay can be described thus: Cytotoxicity against human K562 cells after 96 hrs by Cell-Titer Blue assay. The assay is classed as functional, cell-based. The note with it: K562, 96 h.
In assay [1] the test system is MDA-MB-231. Put plainly: Induction of apoptosis in human MDA-MB-231 cells assessed as PARP cleavage at 1 to 10 uM after 24 hrs by Western blotting analysis. The assay is classed as functional, cell-based.
Assay [2] deals with MCF7. The assay can be described thus: Induction of apoptosis in human MCF7 cells assessed as PARP cleavage at 1 to 10 uM after 24 hrs by Western blotting analysis. The class given is functional, cell-based. On the technique in general: A western blot detects proteins with antibodies after separation by electrophoresis.
Assay [3] deals with MDA-MB-231. The assay can be described thus: Cell cycle arrest in human MDA-MB-231 cells assessed as accumulation at sub-G1 phase at 0.5 to 1 uM after 48 hrs by propidium iodide staining-based flow cytometric analysis. The class given is functional. (In flow cytometry, cells or beads pass a laser one at a time.)
Assay [4] has as its system MCF7. The assay can be described thus: Cell cycle arrest in human MCF7 cells assessed as accumulation at sub-G1 phase at 0.5 to 1 uM after 48 hrs by propidium iodide staining-based flow cytometric analysis. The assay is classed as functional.
The test system of assay [5] is MDA-MB-231. The assay can be described thus: Cell cycle arrest in human MDA-MB-231 cells assessed as accumulation at G1 phase at 0.5 to 1 uM after 24 hrs by propidium iodide staining-based flow cytometric analysis. The class given is functional. The procedure, abridged:
(§1)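 Cells plated at 1.0 × 10^6 per dish, then treated 24 h later with increasing concentrations for 24 h. Floating and adherent cells were pooled, PBS-washed and fixed in ice-cold 70% ethanol for at least 24 h. They were then stained with propidium iodide plus RNase A for 30 min at 37 °C. Percentage of cells in each phase was read by flow cytometry.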

The subject of assay [6] is MCF7. The assay can be described thus: Cell cycle arrest in human MCF7 cells assessed as accumulation at G1 phase at 0.5 to 1 uM after 24 hrs by propidium iodide staining-based flow cytometric analysis. The class given is functional. In a few lines: as §1
The target of assay [7] is T1, Cyclin-dependent kinase 4/cyclin D1 (Homo sapiens) (UniProt P11802+P24385). The assay can be described thus: Inhibition of recombinant CDK4/cyclinD1 in human MDA-MB-231 cells assessed as inhibition of retinoblastoma phosphorylation at Ser780 at 0.5 to 5 uM after 24 hrs by Western blotting analysis. The class given is cell-based. In a few lines:
(§2)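 Breast carcinoma cells were given increasing concentrations for 24 h. Total lysates (100 μg, 10% SDS-PAGE) were immunoblotted with antibodies against Ser780-phosphorylated and non-phosphorylated RB. Bands were read on an infrared scanning system.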

For assay [8], the target named is T1, Cyclin-dependent kinase 4/cyclin D1 (Homo sapiens). The assay can be described thus: Inhibition of recombinant CDK4/cyclinD1 in human MCF7 cells assessed as inhibition of retinoblastoma phosphorylation at Ser780 at 0.5 to 5 uM after 24 hrs by Western blotting analysis. The class given is cell-based. The procedure, abridged: as §2
Assay [9] deals with Phosphatidylinositol 4,5-bisphosphate 3-kinase catalytic subunit delta isoform (Homo sapiens, UniProt O00329). The assay can be described thus: Inhibition of PI3Kdelta (unknown origin).
Sequence of Phosphatidylinositol 4,5-bisphosphate 3-kinase catalytic subunit delta isoform (O00329 whole entry, canonical isoform): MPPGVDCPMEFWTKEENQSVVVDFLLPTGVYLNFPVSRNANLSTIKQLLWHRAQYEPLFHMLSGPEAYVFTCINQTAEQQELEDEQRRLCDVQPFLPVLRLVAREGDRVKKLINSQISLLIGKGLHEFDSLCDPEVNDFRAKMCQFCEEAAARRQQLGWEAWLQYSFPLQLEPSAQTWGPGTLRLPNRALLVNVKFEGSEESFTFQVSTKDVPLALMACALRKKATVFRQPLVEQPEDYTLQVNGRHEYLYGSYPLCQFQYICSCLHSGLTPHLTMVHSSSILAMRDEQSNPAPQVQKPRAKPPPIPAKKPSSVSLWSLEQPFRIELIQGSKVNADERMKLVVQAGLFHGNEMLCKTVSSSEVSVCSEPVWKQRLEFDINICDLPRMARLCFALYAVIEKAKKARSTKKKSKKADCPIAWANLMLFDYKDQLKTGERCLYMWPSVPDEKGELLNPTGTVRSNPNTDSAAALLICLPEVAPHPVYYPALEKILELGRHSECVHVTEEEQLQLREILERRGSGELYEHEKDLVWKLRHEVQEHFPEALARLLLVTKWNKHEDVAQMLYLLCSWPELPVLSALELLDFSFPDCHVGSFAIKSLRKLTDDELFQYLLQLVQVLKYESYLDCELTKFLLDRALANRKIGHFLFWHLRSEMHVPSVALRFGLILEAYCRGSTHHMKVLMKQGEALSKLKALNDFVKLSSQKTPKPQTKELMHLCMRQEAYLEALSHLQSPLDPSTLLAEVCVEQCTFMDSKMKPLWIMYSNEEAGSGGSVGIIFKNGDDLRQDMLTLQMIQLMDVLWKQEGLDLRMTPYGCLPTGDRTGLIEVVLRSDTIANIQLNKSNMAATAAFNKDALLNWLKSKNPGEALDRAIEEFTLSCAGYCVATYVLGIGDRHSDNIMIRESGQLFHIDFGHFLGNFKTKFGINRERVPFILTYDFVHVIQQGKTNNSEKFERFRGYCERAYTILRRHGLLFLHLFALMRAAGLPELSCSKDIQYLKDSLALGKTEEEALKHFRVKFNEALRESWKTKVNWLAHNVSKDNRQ
The target in assay [10] is NUAK family SNF1-like kinase 1 (Homo sapiens, UniProt O60285). The assay can be described thus: Inhibition of ARK5 (unknown origin).
Sequence of NUAK family SNF1-like kinase 1 (O60285 whole entry): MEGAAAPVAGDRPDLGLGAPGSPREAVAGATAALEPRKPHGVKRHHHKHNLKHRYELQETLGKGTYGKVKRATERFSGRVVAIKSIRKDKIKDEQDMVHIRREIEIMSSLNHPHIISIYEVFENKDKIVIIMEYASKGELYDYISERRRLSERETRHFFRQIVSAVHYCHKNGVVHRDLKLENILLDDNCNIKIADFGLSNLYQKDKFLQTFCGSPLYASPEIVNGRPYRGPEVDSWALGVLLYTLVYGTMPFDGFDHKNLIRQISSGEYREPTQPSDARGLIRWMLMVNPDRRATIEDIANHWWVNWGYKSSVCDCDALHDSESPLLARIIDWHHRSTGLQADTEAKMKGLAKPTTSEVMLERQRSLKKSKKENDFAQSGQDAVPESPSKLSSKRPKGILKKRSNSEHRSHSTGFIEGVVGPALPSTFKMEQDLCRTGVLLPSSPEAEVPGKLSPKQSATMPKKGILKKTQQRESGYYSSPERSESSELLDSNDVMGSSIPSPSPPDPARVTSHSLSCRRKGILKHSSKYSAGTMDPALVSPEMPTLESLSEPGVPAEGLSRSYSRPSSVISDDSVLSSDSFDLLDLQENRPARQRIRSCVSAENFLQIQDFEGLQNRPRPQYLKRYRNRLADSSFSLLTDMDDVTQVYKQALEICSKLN
The target in assay [11] is Cyclin-dependent kinase 2/cyclin E1 (Homo sapiens, UniProt P24941). Put plainly: Inhibition of CDK2/cyclinE (unknown origin). The class given is protein-complex assay.
Assay [12] deals with Cyclin-dependent kinase 1/cyclin B1 (Homo sapiens, UniProt P06493). Put plainly: Inhibition of CDK1/cyclinB (unknown origin). The assay is classed as protein-complex assay.
Sequence of Cyclin-dependent kinase 1/cyclin B1 (P06493 whole entry): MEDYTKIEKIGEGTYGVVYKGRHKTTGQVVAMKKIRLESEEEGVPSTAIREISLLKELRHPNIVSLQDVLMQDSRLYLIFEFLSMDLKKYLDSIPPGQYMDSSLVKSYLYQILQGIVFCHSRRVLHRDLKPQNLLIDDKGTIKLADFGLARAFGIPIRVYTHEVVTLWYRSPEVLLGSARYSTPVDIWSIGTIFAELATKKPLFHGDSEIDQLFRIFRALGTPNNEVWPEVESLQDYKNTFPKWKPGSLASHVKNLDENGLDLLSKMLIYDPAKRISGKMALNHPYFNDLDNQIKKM
Sequence of Cyclin-dependent kinase 1/cyclin B1 (P14635 whole entry, further chain): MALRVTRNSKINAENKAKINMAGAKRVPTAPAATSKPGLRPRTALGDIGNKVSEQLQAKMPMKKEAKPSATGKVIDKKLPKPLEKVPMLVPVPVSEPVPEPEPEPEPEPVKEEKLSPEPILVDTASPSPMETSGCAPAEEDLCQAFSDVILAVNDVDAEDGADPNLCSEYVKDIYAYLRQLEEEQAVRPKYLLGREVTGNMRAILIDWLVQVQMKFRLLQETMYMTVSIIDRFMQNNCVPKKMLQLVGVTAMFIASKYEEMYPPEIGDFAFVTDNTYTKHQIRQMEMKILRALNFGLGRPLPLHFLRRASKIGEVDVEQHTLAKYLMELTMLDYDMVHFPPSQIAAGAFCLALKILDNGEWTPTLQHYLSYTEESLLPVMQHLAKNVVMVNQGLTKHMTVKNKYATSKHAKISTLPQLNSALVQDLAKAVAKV

Activity calls are given as the source filed them. The calls are words filed in the database; no cut-off is given here. Some results are limits rather than exact numbers.

As usually defined, the IC50 is the concentration needed to halve the response being measured. Read a low IC50 as greater potency. For the compound `CC(C)n1c(=O)c(C#N)cc2cnc(Nc3ccc(N4CCN(C)CC4)cc3)nc21`, the IC50 in the assay on DU-145 and in the assay with K562 was 2.5 µM in each case.
As for `N#Cc1cc2cnc(Nc3cnc4ccccc4c3)nc2n(C2CCCC2)c1=O`, the IC50 in the assay on DU-145 and in the assay with K562 was 5 µM each time.
Consider `CCCCCn1c(=O)c(C#N)cc2cnc(Nc3ccc(N4CCN(C)CC4)cc3)nc21`, for which the IC50 in the assay with DU-145 was found to be 1.5 µM; in the assay on K562, 0.75 µM.
Turning to `N#Cc1cc2cnc(Nc3ccc4[nH]ccc4c3)nc2n(C2CCCC2)c1=O`, the IC50 in the assay with DU-145 and in the assay with K562 was 5 µM in each case.
On to `CCCCn1c(=O)c(C#N)cc2cnc(Nc3ccc(N4CCN(C)CC4)cc3)nc21`, for which the IC50 in the assay on DU-145 and in the assay with K562 was 0.75 µM in each case.
On to `COc1ccc(Nc2ncc3cc(C#N)c(=O)n(C4CCCC4)c3n2)cc1`, for which the concentration for half-maximal inhibition (IC50) was determined as 25 µM with DU-145 and 75 µM in the assay on K562.
Taken in the same sequence, the figures for `N#Cc1cc2cnc(Nc3ccc(Cl)cc3)nc2n(C2CCCC2)c1=O` were 30 µM and 30 µM.
`N#Cc1cc2cnc(Nc3ccccc3O)nc2n(C2CCCC2)c1=O`: the IC50 with DU-145 and in the assay with K562 was 15 µM each time.
As to `CN1CCN(c2ccc(Nc3ncc4cc(C#N)c(=O)[nH]c4n3)cc2)CC1`, the IC50 in the assay on DU-145 and in the assay with K562 was 30 µM each time.
As for `CN1CCN(c2ccc(N(C(=O)c3ccc(C(F)(F)F)cc3)c3ncc4cc(C#N)c(=O)n(C5CCCC5)c4n3)cc2)CC1`, the IC50 was determined as 1 µM with DU-145 and 0.5 µM in the assay on K562.
Taken in the same sequence, the figures for `CN1CCN(c2ccc(Nc3ncc4cc([N+](=O)[O-])c(=O)n(C5CCCC5)c4n3)cc2)CC1` were 2.5 µM and 0.75 µM.
The matching figures for `N#Cc1cc2cnc(N3CCN(c4ccc(C(F)(F)F)cn4)CC3)nc2n(C2CCCC2)c1=O`: 100 µM and 30 µM.
Taken in the same sequence, the figures for `COc1ccc(F)cc1Nc1ncc2cc(C#N)c(=O)n(C3CCCC3)c2n1` were 75 µM and 75 µM.
For `CN1CCN(c2ccc(Nc3ncc4cc(C#N)c(=O)n(C5CCCC5)c4n3)nc2)CC1`, the IC50 in the assay on DU-145 was 15 µM; in the assay on K562 it was 5 µM.
Taken in the same sequence, the figures for `COc1ccc(CS(=O)(=O)c2cc3cnc(Nc4ccc(N5CCN(C)CC5)cc4)nc3n(C3CCCC3)c2=O)cc1O` were 2 µM and 2 µM.
With `COc1ccc(Nc2ncc3cc(C#N)c(=O)n(C4CCCC4)c3n2)cc1OC`, the IC50 was found to be 5 µM with DU-145 and 2 µM in the assay on K562.
Taken in the same sequence, the figures for `CCCn1c(=O)c(C#N)cc2cnc(Nc3ccc(N4CCN(C)CC4)cc3)nc21` were 15 µM and 5 µM.
Taken in the same sequence, the figures for `COc1ccc(Nc2ncc3cc(C#N)c(=O)n(C4CCCC4)c3n2)c(OC)c1` were 15 µM and 15 µM.
In the case of `CC(=O)c1c(C)c2cnc(Nc3ccc(N4CCNCC4)cn3)nc2n(C2CCCC2)c1=O` [PALBOCICLIB], the result in the assay with MDA-MB-231 [1], in the assay with MCF7 [2], in the assay on MDA-MB-231 [3] and in the assay on MCF7 [4] was inactive. Further, the outcome in the assay with MDA-MB-231 [5] and with MCF7 [6] was Active. Also, the inhibition result in [7] and in assay [8] was “Active” in each case. Also, the IC50 in assay [9] is > 10 µM; in [10], > 5 µM; with DU-145 it was 7.5 µM; with K562, 2 µM.
For the compound `CC(=O)N(c1ccc(N2CCN(C)CC2)cc1)c1ncc2cc(C#N)c(=O)n(C3CCCC3)c2n1`, the results for the IC50 in the assay on DU-145 and in the assay on K562 were 5 µM and 0.75 µM, respectively.
The matching figures for `CN1CCN(c2ccc(Nc3ncc4cc(S(=O)(=O)c5ccc(Cl)cc5)c(=O)n(C5CCCC5)c4n3)cc2)CC1`: 15 µM and 5 µM.
Turning to `N#Cc1cc2cnc(Nc3cccc4cccnc34)nc2n(C2CCCC2)c1=O`, the 50% inhibitory concentration (IC50) in the assay with DU-145 and in the assay on K562 was 1 µM in each case.
As for `CN1CCN(c2ccc(Nc3ncc4cc(C#N)c(=O)n(C5CC5)c4n3)cc2)CC1`, the IC50 in the assay on DU-145 and in the assay with K562 was 2.5 µM each time.
Regarding `CN1CCN(c2ccc(Nc3ncc4cc(S(=O)(=O)c5ccccc5)c(=O)n(C5CCCC5)c4n3)cc2)CC1`, the results for the IC50 in the assay with DU-145 and in the assay on K562 were 75 µM and 30 µM, respectively.
Taken in the same sequence, the figures for `CN1CCN(c2ccc(Nc3ncc4cc(C#N)c(=O)n(C)c4n3)cc2)CC1` were 75 µM and 75 µM.
For `CN1CCN(c2ccc(Nc3ncc4cc(C(=O)Nc5ccc(Cl)cc5)c(=O)n(C5CCCC5)c4n3)cc2)CC1`, the figures for the IC50 in the assay on DU-145 and with K562 were 30 µM and 5 µM, respectively.
Consider `N#Cc1cc2cnc(Nc3cccc4[nH]ccc34)nc2n(C2CCCC2)c1=O`, for which the IC50 with DU-145 turned out to be 15 µM; in the assay with K562, 30 µM.
As to `Nc1ccc2c(=S)c3ccccc3[nH]c2c1`, the IC50 in [11] and in [12] was > 100 µM each time.
On to `CN1CCN(c2ccc(Nc3ncc4cc(C(=O)Nc5ccc(F)cc5)c(=O)n(C5CCCC5)c4n3)cc2)CC1`, for which the IC50 was found to be 30 µM in the assay on DU-145 and 15 µM with K562.
As to `N#Cc1cc2cnc(Nc3ccccn3)nc2n(C2CCCC2)c1=O`, the figures for the IC50 in the assay with DU-145 and in the assay on K562 were 3 µM and 0.5 µM, respectively.
In the case of `COc1ccccc1Nc1ncc2cc(C#N)c(=O)n(C3CCCC3)c2n1`, the IC50 was determined as 30 µM with DU-145 and 15 µM in the assay with K562.
Taken in the same sequence, the figures for `COc1ccc(CS(=O)(=O)c2cc3cnc(Nc4ccc(N5CCN(C)CC5)cc4)nc3n(C3CCCC3)c2=O)cc1[N+](=O)[O-]` were 5 µM and 2 µM.
The matching figures for `N#Cc1ccc(Nc2ncc3cc(C#N)c(=O)n(C4CCCC4)c3n2)cc1`: 5 µM and 75 µM.
The matching figures for `CCn1c(=O)c(C#N)cc2cnc(Nc3ccc(N4CCN(C)CC4)cc3)nc21`: 1.5 µM and 0.75 µM.
For the compound `N#Cc1cc2cnc(Nc3ccc(N4CCOCC4)cn3)nc2n(C2CCCC2)c1=O`, the IC50 amounted to 15 µM in the assay on DU-145 and 5 µM in the assay on K562.
The matching figures for `COc1cc(Nc2ncc3cc(C#N)c(=O)n(C4CCCC4)c3n2)cc(OC)c1OC`: 5 µM and 2.5 µM.
Taken in the same sequence, the figures for `N#Cc1cc2cnc(NCc3ccccc3)nc2n(C2CCCC2)c1=O` were 75 µM and 100 µM.
The matching figures for `N#Cc1cc2cnc(Nc3ccc(N4CCOCC4)cc3)nc2n(C2CCCC2)c1=O`: 15 µM and 5 µM.
As to `CN1CCN(c2ccc(Nc3ncc4cc(C#N)c(=O)n(C5CCCCC5)c4n3)cc2)CC1`, the concentration for half-maximal inhibition (IC50) in the assay on DU-145 was found to be 50 µM; with K562, 1.5 µM.
Taken in the same sequence, the figures for `COc1cc(Nc2ncc3cc(C#N)c(=O)n(C4CCCC4)c3n2)cc(OC)c1` were 15 µM and 15 µM.
Take `N#Cc1ccnc(Nc2ncc3cc(C#N)c(=O)n(C4CCCC4)c3n2)c1`: the IC50 amounted to 30 µM in the assay with DU-145 and 5 µM with K562.
Regarding `CN1CCN(c2ccc(Nc3ncc4cc(S(=O)(=O)Cc5ccc(Cl)cc5)c(=O)n(C5CCCC5)c4n3)cc2)CC1`, the IC50 with DU-145 is 75 µM; in the assay with K562, 10 µM.
Taken in the same sequence, the figures for `CN1CCN(c2ccc(Nc3ncc4cc(S(C)(=O)=O)c(=O)n(C5CCCC5)c4n3)cc2)CC1` were 5 µM and 5 µM.
The matching figures for `COc1cccc(Nc2ncc3cc(C#N)c(=O)n(C4CCCC4)c3n2)c1`: 0.5 µM and 5 µM.
Taken in the same sequence, the figures for `COc1ccc2cc(Nc3ncc4cc(C#N)c(=O)n(C5CCCC5)c4n3)ccc2n1` were 3 µM and 0.25 µM.

For the origin of these results see ChEMBL document CHEMBL3112420, “Discovery of 8-cyclopentyl-2-[4-(4-methyl-piperazin-1-yl)-phenylamino]-7-oxo-7,8-dihydro-pyrido[2,3-d]pyrimidine-6-carbonitrile (7x) as a potent inhibitor of cyclin-dependent kinase 4 (CDK4) and AMPK-related kinase 5 (ARK5)” (J Med Chem, 2014).
